# From ChEMBL document CHEMBL2407011, “Novel 2-(2,4-dioxo-1,3-thiazolidin-5-yl)acetamides as antioxidant and/or anti-inflammatory compounds” (Eur J Med Chem, 2013)
# What was measured:
# [1] = Antioxidant activity assessed as superoxide radical scavenging activity after 5 mins by spectrophotometry; format: functional
# How it was run: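 Superoxide generated by PMS/NADH reducing NBT, in 16 mM Tris-HCl pH 8.0 with […], 50 µM NBT, 10 µM PMS and compound (5–180 µg/mL). After 5 min at room temperature, formazan read at 560 nm; % scavenging versus control, EC50 from triplicates.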
# [2] = test system: THP-1; test: Antiinflammatory activity in human THP1 cells assessed as inhibition of PMA-induced IL-1beta secretion preincubated for 1 hr prior PMA-challenge measured after 48 hrs by ELISA; format: functional, cell-based
# How it was run: (§1)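 THP1 cells at 2 x 10^5 cells/mL were pretreated 1 h with 5, 10 and 20 µM compound, then stimulated with 10 ng/mL PMA for 48 h. Supernatant IL-1β or MCP-1 was measured by ELISA at 450 nm (corrected at 570 nm) and quantified from a standard curve. Percent inhibition was taken versus control and IC50 derived, reported as mean ± SD of three independent experiments.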
# [3] = test system: THP-1; test: Antiinflammatory activity in human THP1 cells assessed as inhibition of PMA-induced MCP-1 secretion preincubated for 1 hr prior PMA-challenge measured after 48 hrs by ELISA; format: functional, cell-based; how it was run: as §1
# [4] = Antioxidant activity assessed as inhibition of lipid peroxidation activity after 15 mins by MDA assay; format: functional
# How it was run: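 Egg yolk diluted 1:1 in PBS (0.1 M, pH 7.45) served as substrate. Compound (50–300 µg/mL) was added with FeSO4 (25 mM stock) and incubated 15 min at 37 °C. Reaction stopped with 20% TCA plus 0.8% thiobarbituric acid, then heated 15 min at 100 °C. MDA adduct read at 532 nm; % inhibition versus control, EC50 from triplicates.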
# [5] = Hemolysis of human erythrocytes after 30 mins by spectrophotometry; format: ADME, cell-based, Erythrocyte
# How it was run: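 Citrated human blood centrifuged (3,000 g, 10 min), erythrocytes washed in PBS pH 7.4 and made up as a 1.25% suspension. Suspension incubated with H2O2 (2.5 mM) and compound (50–300 µg/mL) 30 min at 37 °C, stopped on ice, centrifuged, read at 540 nm. Inhibition = (AH2O2 − Asample)/(AH2O2 − Anormal) × 100.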
# [6] = Antioxidant activity assessed as DPPH scavenging activity after 30 mins by UV-visible spectrophotometry; format: functional
# How it was run: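 Methanolic compound solutions (5–180 µg/mL) mixed 1:1 by volume with 0.002% DPPH in methanol, shaken and kept in the dark 30 min. Absorbance read at 517 nm; % scavenging = (Acontrol − Asample)/Acontrol × 100. EC50 is the concentration scavenging 50% of radicals; mean of three experiments.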
# [7] = test system: THP-1; test: Antiinflammatory activity against PMA-stimulated human THP1 cells assessed as MCP-1 levels after 48 hrs by ELISA (reference value: 3521.63 +/- 79.78 pg/ml); format: functional
# [8] = test system: THP-1; test: Antiinflammatory activity against PMA-stimulated human THP1 cells assessed as IL-1beta levels after 48 hrs by ELISA (reference value: 172 +/- 0.71 pg/ml); format: functional
# [9] = Homo sapiens, Erythrocyte, 0.5 h, read-out: EC50
EC50 [1],IC50 [2] [µM],IC50 [3] [µM],EC50 [4],EC50 [6],Structure (SMILES),EC50 ([5]; erythrocyte),"EC50 [5, 9] [µg/mL]",Activity [7] [pg/mL],Activity [8] [pg/mL]
Not Active,> 50,17.6,Not Active,52.69 µg/mL,O=C(CC1SC(=O)NC1=O)Nc1nc(-c2ccc(F)cc2)cs1 (stereo not given),Not Active,–,–,–
Not Active,33.1,49.1,Not Active,49.71 µg/mL,O=C(CC1SC(=O)NC1=O)Nc1nc(-c2ccc(Br)cc2)cs1 (stereo not given),Not Active,–,–,–
–,> 50,31.7,–,Not Active,O=C(CC1SC(=O)NC1=O)Nc1nc(-c2ccc(I)cc2)cs1 (stereo not given),Not Active,–,–,–
–,18.2,26.5,–,Not Active,O=C(CC1SC(=O)NC1=O)Nc1nc(-c2ccccc2Cl)cs1 (stereo not given),–,–,–,–
–,23.4,34.2,–,Not Active,O=C(CC1SC(=O)NC1=O)Nc1nc(-c2cccc(Cl)c2)cs1 (stereo not given),–,–,–,–
–,7.66,18.8,–,Not Active,Cc1ccccc1-c1csc(NC(=O)CC2SC(=O)NC2=O)n1 (stereo not given),–,–,–,–
Not Active,11.7,18.9,–,90.16 µg/mL,Cc1cccc(-c2csc(NC(=O)CC3SC(=O)NC3=O)n2)c1 (stereo not given),Not Active,–,–,–
Not Active,> 50,16.7,Not Active,82.5 µg/mL,O=C(CC1SC(=O)NC1=O)Nc1nc(-c2ccccc2F)cs1 (stereo not given),Not Active,–,–,–
79.94 µg/mL,7.23,> 50,131.79 µg/mL,58.68 µg/mL,COc1ccccc1-c1csc(NC(=O)CC2SC(=O)NC2=O)n1 (stereo not given),–,96.6,–,–
101.18 µg/mL,> 50,20.8,149.7 µg/mL,52.18 µg/mL,O=C(CC1SC(=O)NC1=O)Nc1nc2ccccc2s1 (stereo not given),–,107,–,–
Not Active,6.83,20.3,Not Active,39.76 µg/mL,O=C(CC1SC(=O)NC1=O)Nc1nc2ccc([N+](=O)[O-])cc2s1 (stereo not given),Not Active,–,–,–
Not Active,7.03,39.6,Not Active,51.82 µg/mL,COc1ccc2nc(NC(=O)CC3SC(=O)NC3=O)sc2c1 (stereo not given),Not Active,–,–,–
Not Active,> 50,63.1,Not Active,62.9 µg/mL,CCOc1ccc2nc(NC(=O)CC3SC(=O)NC3=O)sc2c1 (stereo not given),Not Active,–,–,–
–,9.6,30.4,–,Not Active,O=C(CC1SC(=O)NC1=O)Nc1nc(-c2ccccc2)cs1 (stereo not given),–,–,–,–
–,16.3,> 50,–,Not Active,O=C(CC1SC(=O)NC1=O)Nc1nc(-c2ccc(Cl)cc2)cs1 (stereo not given),–,–,–,–
21.01 µg/mL,–,–,139.97 µg/mL,40.28 µg/mL,O=C1O[C@H]([C@@H](O)CO)C(O)=C1O [ASCORBIC ACID],–,96.6,–,–
–,> 50,18.8,–,–,CCc1ccc(CCOc2ccc(CC3SC(=O)NC3=O)cc2)nc1 (stereo not given) [PIOGLITAZONE],–,–,2588.33,165
–,21.3,–,–,–,CN1C(C(=O)Nc2ccccn2)=C(O)c2ccccc2S1(=O)=O [PIROXICAM],–,–,–,–

Structure (SMILES),EC50 [1],IC50 [2] [µM],IC50 [3] [µM],EC50 [4],EC50 [6],EC50 ([5]; erythrocyte),"EC50 [5, 9] [µg/mL]",Activity [7] [pg/mL],Activity [8] [pg/mL]
O=c1cc(-c2ccc(O)c(O)c2)oc2cc(O)cc(O)c12 [LUTEOLIN],31.01 µg/mL,–,–,149.7 µg/mL,44.18 µg/mL,–,107,–,–
